Measurements reported in ChEMBL document CHEMBL1177650, “Synthesis, structural elucidation and in vitro antiparasitic activity against Trypanosoma cruzi and Leishmania chagasi parasites of novel tetrahydro-1-benzazepine derivatives” (Bioorg Med Chem, 2010).

How the values were obtained:
[1] = Cytotoxicity against african green monkey Vero cells after 72 hrs by MTT assay; assay type: cell-based; details: chlorocebus sabaeus
In short: (§1)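 Vero or transformed THP-1 cells incubated with compound (0.3–300 μM) 72 h at 37 °C, 5% CO2; untreated controls. MTT read-out, formazan OD at 580 nm; % cytotoxicity = 100 × (OD control − OD treated)/OD control. CC50/CC90 by sigmoidal regression; triplicates, repeated twice. DMSO stocks 100× concentrated, diluted in medium.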

Trypanosoma cruzi [2] = test: Antitrypanosomal activity against Trypanosoma cruzi 320I01 epimastigotes after 72 hrs by haemocytometry; assay type: functional, organism-based; details: 320I01, 72 h
In short: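 Late-phase T. cruzi epimastigotes cultured in LIT medium with hiFCS at 28 °C; threefold serial dilutions (0.3–100 μM) for 72 h at 28 °C, untreated controls. Parasites counted in a haemocytometer; IC50/IC90 by sigmoidal regression; each concentration in triplicate, two experiments.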

[3] = Selectivity index, CC50 for african green monkey Vero cells to IC50 for Trypanosoma cruzi 320I01 epimastigote; assay type: functional
In short: (§2)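 Selectivity index computed as CC50 in Vero cells divided by IC50 against the T. cruzi stage named in the line.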

Trypanosoma cruzi [4] = test: Antitrypanosomal activity against Trypanosoma cruzi 320I01 amastigotes infected in african green monkey Vero cells after 5 days by Giemsa staining; assay type: functional, organism-based; details: 320I01, Vero, 120 h
In short: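 Vero cells (RPMI, 5% hiSBF, 37 °C, 5% CO2) infected 24 h with tissue-derived T. cruzi trypomastigotes at parasite:cell 10:1. Compound dilutions (top 100 μM) applied 5 days at 37 °C, 5% CO2, medium changed once at day 3. Infected cells scored per 300 cells on methanol-fixed Giemsa preparations; IC50/IC90 by sigmoidal regression; triplicates, two experiments.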

[5] = Selectivity index, CC50 for african green monkey Vero cells to IC50 for Trypanosoma cruzi 320I01 amastigotes; assay type: functional; in short: as §2
Leishmania chagasi [6] = test: Antileishmanial activity against Leishmania chagasi MHOM/BR/74/PP75 promastigotes after 72 hrs by haemocytometry; assay type: functional, organism-based; details: MHOM/BR/74/PP75, 72 h
In short: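 Late-phase L. chagasi promastigotes, grown at 28 °C in RPMI 1640 with hemin, HEPES and 10% hiSBF, exposed to threefold serial dilutions (0.3–100 μM) for 72 h at 28 °C; untreated controls. Growth inhibition from haemocytometer counts; IC50/IC90 by sigmoidal regression; triplicates, repeated twice.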

[7] = Cytotoxicity against human THP1 cells after 72 hrs by MTT assay; assay type: cell-based; details: THP-1 cells; in short: as §1
[8] = Selectivity index, CC50 for human THP1 cells to IC50 for Leishmania chagasi MHOM/BR/74/PP75 promastigotes; assay type: functional, THP-1
In short: (§3)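 Selectivity index computed as CC50 in THP-1 cells divided by IC50 against the L. chagasi stage named in the line.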

Leishmania chagasi [9] = test: Antileishmanial activity against Leishmania chagasi MHOM/BR/74/PP75 amastigotes infected in human THP1 cells after 5 days by Giemsa staining; assay type: functional, organism-based; details: MHOM/BR/74/PP75, THP-1, 120 h
In short: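 THP-1 cells (RPMI, 5% hiSBF, 37 °C, 5% CO2) transformed, then infected 24 h with late-phase L. chagasi promastigotes at parasite:cell 10:1. Treated with compound dilutions (top 100 μM) 5 days at 37 °C, 5% CO2, medium changed once after 3 days. Infected cells counted per 300 cells on methanol-fixed Giemsa slides; IC50/IC90 by sigmoidal regression; triplicates, repeated twice.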

[10] = Selectivity index, CC50 for human THP1 cells to IC50 for Leishmania chagasi MHOM/BR/74/PP75 amastigotes; assay type: functional, THP-1; in short: as §3

SMILES | CC50 at 72 h [1] | CC90 at 72 h [1] | IC50 (Trypanosoma cruzi [2]) | IC90 (Trypanosoma cruzi [2]) | Selectivity Index [3] | IC50 (Trypanosoma cruzi [4]) | IC90 (Trypanosoma cruzi [4]) | Selectivity Index [5] | IC50 (Leishmania chagasi [6]) | IC90 (Leishmania chagasi [6]) | CC50 at 72 h [7] | CC90 at 72 h [7] | Selectivity Index [8] | IC50 (Leishmania chagasi [9]) | IC90 (Leishmania chagasi [9]) | Selectivity Index [10]
O[C@@H]1Cc2cc(Cl)ccc2N[C@H](c2c(F)cccc2Cl)C1 (relative stereo) | 92 µM | 182 µM | 14.5 µM | 34.8 µM | 6.36 | > 34.1 µM | > 34.1 µM | >2 | 39.8 µM | 78.5 µM | 110 µM | 214 µM | 2.76 | 73.2 µM | > 100 µM | >1
O[C@@H]1Cc2ccccc2N[C@H](c2c(Cl)cccc2Cl)C1 (relative stereo) | > 300 µM | > 300 µM | 48.9 µM | > 100 µM | >6 | 69.9 µM | > 100 µM | >4 | > 100 µM | > 100 µM | > 300 µM | > 300 µM | >3 | > 100 µM | > 100 µM | >3
O[C@@H]1Cc2ccccc2N[C@H](c2c(F)cccc2Cl)C1 (relative stereo) | > 300 µM | > 300 µM | > 100 µM | > 100 µM | >3 | > 100 µM | > 100 µM | >3 | > 100 µM | > 100 µM | > 300 µM | > 300 µM | >3 | > 100 µM | > 100 µM | >3
O[C@@H]1Cc2cc(Cl)ccc2N[C@H](c2c(Cl)cccc2Cl)C1 (relative stereo) | 49.9 µM | 176 µM | 14.8 µM | 53 µM | 3.36 | > 32.5 µM | > 32.5 µM | >1 | 14.7 µM | 30.3 µM | 59.6 µM | > 293 µM | 4.06 | > 32.5 µM | > 32.5 µM | >1
Cc1ccc2c(c1)C[C@@H](O)C[C@@H](c1ccccc1Cl)N2 (relative stereo) | 82.4 µM | > 300 µM | 22.4 µM | 67.2 µM | 3.67 | 45.8 µM | 73.6 µM | 1.8 | 41.3 µM | 49.4 µM | 85.2 µM | > 300 µM | 2.06 | > 100 µM | > 100 µM | >0.85
O[C@@H]1Cc2cc(Cl)ccc2N[C@H](c2ccccc2Cl)C1 (relative stereo) | 106 µM | > 300 µM | 15.3 µM | 35.7 µM | 6.91 | > 100 µM | > 36.1 µM | >1 | 50.2 µM | > 100 µM | 75.5 µM | > 300 µM | 1.5 | > 100 µM | > 100 µM | >0.75
O[C@@H]1Cc2cc(Cl)ccc2N[C@H](c2ccccc2F)C1 (relative stereo) | 182 µM | > 300 µM | 17.3 µM | 79.9 µM | 10.53 | > 38.1 µM | > 38.1 µM | >4 | 54.5 µM | > 100 µM | 110 µM | 273 µM | 2.02 | > 100 µM | > 100 µM | >1
O[C@@H]1Cc2ccccc2N[C@H](c2ccccc2Cl)C1 (relative stereo) | > 300 µM | > 300 µM | 49.7 µM | > 100 µM | >6 | > 100 µM | > 100 µM | >3 | 84.4 µM | > 100 µM | > 300 µM | > 300 µM | >3 | > 100 µM | > 100 µM | >3
O[C@@H]1Cc2ccccc2N[C@H](c2ccccc2F)C1 (relative stereo) | > 300 µM | > 300 µM | 63 µM | > 100 µM | >4 | > 100 µM | > 100 µM | >3 | > 100 µM | > 100 µM | > 300 µM | > 300 µM | >3 | > 100 µM | > 100 µM | >3
C[C@@H]1[C@H](O)[C@@H](C)/C=C/C=C/C=C/C=C/C=C/C=C/C=C/[C@H](O[C@@H]2O[C@H](C)[C@@H](O)[C@H](N)[C@@H]2O)C[C@@H]2O[C@](O)(C[C@@H](O)C[C@@H](O)[C@H](O)CC[C@@H](O)C[C@@H](O)CC(=O)O[C@H]1C)C[C@H](O)[C@H]2C(=O)O [AMPHOTERICIN B] |  |  |  |  |  |  |  |  | 0.02 µM | 0.02 µM | 8.79 µM | 34.9 µM | 439.5 | 0.08 µM | 0.14 µM | 109.87
CC1CS(=O)(=O)CCN1/N=C/c1ccc([N+](=O)[O-])o1 (stereo not given) [NIFURTIMOX] | 61.4 µM | > 300 µM | 2.33 µM | 23.4 µM | 26.36 | 2.3 µM | 9.06 µM | 26.7 |  |  |  |  |  |  |  | 
